Bioassay records from PubChem BioAssay.
JMJD2C inh – inhibitors of human GASC-1 (JMJD2C) demethylase | 330,000 tested, 0.069% active | GST-JMJD2C(1-420) H3K9me3 demethylation, DELFIA europium | AID 2099 | inhibition, % at 2.35 µM | Q9H3R0;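 active = more than half of a compound's replicate wells show inhibition beyond 50%, single wells judged on their own value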;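 note: signal counts dimethyl H3K9 product captured on neutravidin plate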
PP5 primary – inhibitors of human protein phosphatase 5 (PP5) | 320,000 tested, 0.18% active | P53041 | inhibition, % at 6.7 µM | AID 1987 | purified PP5c, OMFP substrate fluorescence;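 active = inhibition above the campaign's mean inhibition across all tested compounds plus 3 SD, cut at about 9.5% in these data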
Target sequence (P53041 whole entry, looked up): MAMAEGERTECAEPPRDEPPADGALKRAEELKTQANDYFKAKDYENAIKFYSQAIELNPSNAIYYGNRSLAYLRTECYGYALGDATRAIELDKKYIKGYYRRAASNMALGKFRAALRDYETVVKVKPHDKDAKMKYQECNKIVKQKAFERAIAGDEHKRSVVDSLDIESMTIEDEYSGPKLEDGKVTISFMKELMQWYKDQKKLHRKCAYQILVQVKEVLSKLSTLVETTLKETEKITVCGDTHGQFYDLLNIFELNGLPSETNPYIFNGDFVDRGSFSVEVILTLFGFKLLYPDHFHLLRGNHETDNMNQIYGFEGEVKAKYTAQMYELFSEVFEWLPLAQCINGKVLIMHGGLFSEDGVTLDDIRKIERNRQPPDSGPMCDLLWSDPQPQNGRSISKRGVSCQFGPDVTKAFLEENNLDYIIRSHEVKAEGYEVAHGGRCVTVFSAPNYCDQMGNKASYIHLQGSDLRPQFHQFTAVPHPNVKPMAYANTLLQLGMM
p-CIP stab down – lowers stability of the mouse p/CIP coactivator protein. AID 1984. 290,000 tested, 0.01% active. decrease of EGFP signal, % at 10 µM. Q05BA5. F442A p/CIP-EGFP cells, EGFP fluorescence, 16 h;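 active = EGFP signal decrease of at least 30% at 10 µM or well 3 SD below plate mean, unless failing retest; inactive = the rest, including hits failing retest or dose response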
H9c2 protect – myocardial damage modulation in H9c2 cells. H9c2 cardiomyocytes, H2O2 injury protection, ATPLite, 2 h. protection from H2O2 cell death, % at 20 µM. 360,000 tested, 0.63% active. AID 588492;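 active = compounds giving at least 50% protection of heart cells from peroxide-induced death in the single-dose screen, raw or plate-pattern-corrected value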
T cruzi inh – T. cruzi replication inhibition. T. cruzi beta-gal in NIH3T3, luminescence, 90 h. inhibition, % (concentration not given with the values). 300,000 tested, 1.4% active. AID 1885;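 active = mean inhibition across valid replicates above about 55%, limit read from the data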;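 note: signal also drops with host cell toxicity which is not excluded here; higher percent means less beta-gal luminescence so fewer parasites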
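assay system = mouse NIH/3T3 fibroblasts infected with β-gal-expressing T. cruzi Tulahuen C4 | input = 5,000 NIH/3T3 host cells per well | buffer or medium = DMEM plus 2% FBS | timing = 3 h host attachment, then at least 90 h co-culture | measured by = GalScreen luminescence, 60 min | evaluation = luminescence reflecting intracellular parasite burden, expressed as percent inhibition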
CTSL1 counter – counter-screen for PFM18AAP inhibitors: inhibitors of F. hepatica cathepsin L1; recombinant F. hepatica cathepsin L1, Z-Leu-Arg-MCA fluorescence; AID 1906; 300,000 tested, 0.49% active; inhibition, % at 5.96 µM;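 active = inhibition above the mean of all tested compounds plus 3 SD, set per screening campaign, cut at about 17% in these data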
Of the large screens only hits and unclear results are named; the others gave an inactive call. A selection: hits, their analogues and other compounds. The true share with any hit is near 2.4%.

COc1ccc(/C=N/NC(=O)c2cccnc2)cc1CSc1nc2ccccc2s1	H9c2 protect 58
CCOc1cc(/C=C/c2ccc3cccc([N+](=O)[O-])c3n2)ccc1OCC(=O)N(C)C	H9c2 protect 56.6
O=C/C(=C\Nc1ccccn1)c1nc2cc(Cl)ccc2o1	H9c2 protect 56
Cc1ccc(S(=O)(=O)N2CCN(C(=O)c3cc(=O)[nH]c4ccccc34)CC2)c(C)c1	H9c2 protect 72
CC(CCC(=O)NN)C1CCC2C3CCC4CC(O)CCC4(C)C3CCC12C (configuration not stated)	none (no result: JMJD2C inh, PP5 primary, p-CIP stab down, T cruzi inh, CTSL1 counter)
CN(c1ccc(OCC(=O)N2CCCCC2)cc1)S(=O)(=O)c1cccs1	JMJD2C inh 64
CCOC(=O)c1sc(S(C)(=O)=O)c2c1CCc1conc1-2	CTSL1 counter 42.3
O=C(Cc1ccc(O)cc1)NCCNC(=S)NCc1ccccc1	CTSL1 counter 25
Cc1nn(-c2ccccc2)c(N2CCCC2)c1/C=C1\N=C(c2ccc(F)cc2)OC1=O	CTSL1 counter 70.5
O=C(CSc1nc2ccccc2c(=O)n1Cc1ccc(C(=O)NC2CC2)cc1)NCc1ccco1	JMJD2C inh 61
O=C(COC(=O)CCN=C1NS(=O)(=O)c2ccccc21)NNC(=O)c1ccc(Cl)cc1	none (no result: p-CIP stab down, T cruzi inh, CTSL1 counter)
COc1cc(/C=N/NC(=O)/C(=C/c2ccccc2)CCO)ccc1O	none
NC(=O)NN=C1CCN2CCCc3cccc1c32	none (no result: JMJD2C inh, PP5 primary, p-CIP stab down, T cruzi inh, CTSL1 counter)
O=C(NC(=S)Nc1ccccc1N1CCCCC1)c1ccco1	none
COc1ccc(C(=O)NC(C)Cc2c[nH]c3ccccc23)cc1 (configuration not stated)	none (no result: JMJD2C inh, PP5 primary, p-CIP stab down, T cruzi inh, CTSL1 counter)
CC(=NO)C1CCC2C3CCC4CC(=NO)CCC4(C)C3C(C)(O)CC12C (configuration not stated)	H9c2 protect 59.9 (no result: JMJD2C inh, PP5 primary, p-CIP stab down, T cruzi inh, CTSL1 counter)
Cc1ccc2c(c1)Oc1ccc([N+](=O)[O-])cc1C(=O)N2	none
O=C(Nc1nc(-c2cccs2)cs1)c1cccc(S(=O)(=O)N2CCCCC2)c1	T cruzi inh 61.6
CC(=O)Nc1ccc(N=Cc2c(O)c(C(=O)Nc3ccccc3)cc3ccccc23)cc1	none (no result: H9c2 protect)
CC(C)(C)OC(=O)N[C@@H](Cc1ccccc1)c1nnc(S(=O)(=O)Cc2ccccc2)o1	CTSL1 counter 25 (no result: H9c2 protect, T cruzi inh)
O=C(COC(=O)CCc1nc2ccccc2c(=O)[nH]1)Nc1ccc2c(c1)OCO2	H9c2 protect 52
O=C(CSc1nc2[nH]ncc2c(=O)n1-c1ccc(Cl)c(Cl)c1)NCc1ccccc1Cl	T cruzi inh 58
c1ccc(/N=C2\N=C(Nc3ccccn3)c3ccccc32)nc1	T cruzi inh 64.9 (no result: p-CIP stab down)
O=S(=O)(c1ccccc1)N1N=C(c2ccc(Cl)cc2)CC1c1ccco1 (configuration not stated)	none (no result: JMJD2C inh, PP5 primary, p-CIP stab down, T cruzi inh, CTSL1 counter)
CCN(CC)C(=O)c1[nH]cnc1C(=O)NCC(=O)OCc1ccccc1	H9c2 protect 104.7
COc1cccc(C(=O)NC(=S)Nc2ccccc2N2CCCC2)c1	CTSL1 counter 23
COc1ccc2[nH]c(=O)c(CN(CC3CCCO3)S(=O)(=O)c3ccccc3)cc2c1 (configuration not stated)	none
Cc1ccc(Nc2cc(C)c3c(O)cccc3n2)cc1C	T cruzi inh 66.4
COc1ccc(OCCCC(=O)Nc2nc(-c3ccccn3)cs2)cc1	T cruzi inh 62.3
CCC[C@H]1CC(=O)C=C(c2ccc(OC)cc2)ON1C(=O)OC(C)(C)C	none (no result: JMJD2C inh, PP5 primary, p-CIP stab down, T cruzi inh, CTSL1 counter)
Oc1cccc(C(Nc2nccs2)c2ccc3cccnc3c2O)c1 (configuration not stated)	T cruzi inh 91.6
COc1ccccc1N1CCN(CCC(=O)Nc2ccc(F)cc2)CC1	none
CCCNS(=O)(=O)c1cc2c(cc1Br)CCN2C(=O)CC	none (no result: JMJD2C inh, PP5 primary, p-CIP stab down, T cruzi inh, CTSL1 counter)
COc1ccc(-c2csc3nc[nH]c(=O)c23)cc1OC	none
O=C(CCc1nc2ccccc2c(=O)[nH]1)OCc1ccc(-c2ccccc2)cc1	none
Cc1cc(C)c(S(=O)(=O)N2CCN(C(=O)c3cc4ccccc4o3)CC2)c(C)c1	none (no result: JMJD2C inh, PP5 primary, p-CIP stab down, T cruzi inh, CTSL1 counter)
C[C@H](NC(=O)c1nc[nH]c1C(=O)NCCCCCNC(=O)OC(C)(C)C)C(=O)OC(C)(C)C	none
Cc1ccc(N(CC(=O)NC2CCCC2)C(=O)c2nsc(Cl)c2Cl)cc1	none
O=C(NCCc1ccccc1Cl)c1ccc2nc3ccccc3c(=O)n2c1	H9c2 protect 58
CCCC(=O)Nc1nc(-c2ccc3c(c2)CCN3S(C)(=O)=O)cs1	none
Cc1cc(CN2CCCC(CNC(=O)c3ccc(F)cc3)C2)cc(C)c1O (configuration not stated)	none
Cc1ccc(SCC(=O)OC(C)C(=O)NCc2ccccc2)cc1C (configuration not stated)	none (no result: p-CIP stab down)
O=C(CSc1ccc2nnc(-c3ccc(F)cc3)n2n1)N1CCCc2ccccc21	H9c2 protect 80.3
O=C(/C=C/c1ccc(Cl)c([N+](=O)[O-])c1)Nc1ccc(NC(=O)c2ccco2)cc1	none (no result: PP5 primary, CTSL1 counter)
O=C1CC(=O)N(Cc2ccco2)C(=S)N1	none
Cc1cc(Cl)c(OCCCN(C)C)c(Br)c1	none
Cc1cccc(C)c1NC(=S)NN(Cc1ccccc1)c1ccccc1	JMJD2C inh 72
CC(C)C[C@@H](CN=[N+]=[N-])N1CCN(Cc2ccccc2)CCC1=O	none
COc1cc(OC)cc(C(=O)Nc2cccc(N3CCCC3)c2)c1	T cruzi inh 68
CCN(CC(=O)Nc1ccc(NC(C)=O)cc1)C(=O)/C=C/c1c(C)nn(-c2ccc(F)cc2)c1Cl	none (no result: JMJD2C inh, PP5 primary, p-CIP stab down, T cruzi inh, CTSL1 counter)
COc1ccc(/C=N/NC(=O)c2sccc2OCc2ccc(F)cc2)cc1OC	H9c2 protect 53
Cc1ccccc1C(=O)NC1CCN(CC(=O)N2CCCCC2C)CC1 (configuration not stated)	none
CN(C)C(CNC(=O)C1CCCN(C(=O)c2ccc(Cl)cc2)C1)c1ccco1 (configuration not stated)	CTSL1 counter 18 (no result: T cruzi inh)
Cc1onc(-c2ccc(Cl)cc2)c1-c1ccnc(SCC(=O)Nc2cc(Cl)cc(Cl)c2)n1	T cruzi inh 58.7
N#Cc1c(F)cccc1N1CCN(Cc2ccc3c(c2)OCO3)CC1	none
COc1ccc(-c2ncnc(C(F)(F)F)c2-c2csc(C)n2)c(O)c1	CTSL1 counter 18.4
CCCC(=O)NC(c1ccccc1)c1ccc2cccnc2c1O (configuration not stated)	T cruzi inh 57.7
O=[N+]([O-])c1cccc(/C=C/c2ccncc2)c1	none
O=C(Cn1ncc2c(=O)oc3ccccc3c21)NC1CC1	none
Cc1ccc(S(=O)(=O)N2CCCC2CNC(=O)C(=O)Nc2ccc(F)cc2F)cc1 (configuration not stated)	none (no result: p-CIP stab down)
CC(C)c1onc(C(=O)NCc2ccccc2)c1[N+](=O)[O-]	CTSL1 counter 18
